Source: ChEMBL document CHEMBL1135421, “2-(Anilinomethyl)imidazolines as alpha1 adrenergic receptor agonists: the discovery of alpha1a subtype selective 2'-alkylsulfonyl-substituted analogues” (J Med Chem, 2002)

What was measured:
[1] = biological target: T1, Alpha-1D adrenergic receptor (Homo sapiens, UniProt P25100); test: Affinity to human Alpha-1D adrenergic receptor determined by radioligand binding techniques from rat-1 fibroblasts membranes
T1 sequence (P25100 whole entry): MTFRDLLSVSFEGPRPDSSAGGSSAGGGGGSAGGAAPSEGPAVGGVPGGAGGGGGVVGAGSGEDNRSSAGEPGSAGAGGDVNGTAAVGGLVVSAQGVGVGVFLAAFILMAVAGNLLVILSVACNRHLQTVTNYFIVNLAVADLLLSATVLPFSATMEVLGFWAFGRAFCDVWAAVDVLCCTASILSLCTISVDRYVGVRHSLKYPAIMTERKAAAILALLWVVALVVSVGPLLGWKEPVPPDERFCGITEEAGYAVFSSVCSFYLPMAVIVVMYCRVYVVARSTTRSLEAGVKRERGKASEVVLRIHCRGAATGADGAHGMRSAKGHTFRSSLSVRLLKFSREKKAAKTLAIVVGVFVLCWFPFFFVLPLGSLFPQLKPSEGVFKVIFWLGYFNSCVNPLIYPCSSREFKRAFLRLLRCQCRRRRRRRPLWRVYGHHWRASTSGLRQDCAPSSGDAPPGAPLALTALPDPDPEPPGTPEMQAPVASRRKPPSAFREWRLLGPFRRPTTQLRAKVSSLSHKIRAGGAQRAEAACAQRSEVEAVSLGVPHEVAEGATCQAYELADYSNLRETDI

[2] = biological target: T1, Alpha-1D adrenergic receptor; test: Agonist potency at Alpha-1D adrenergic receptor assayed in rat-1 fibroblasts expressing human Alpha-1D adrenergic receptor; type: functional
Procedure, shortened: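 Rat-1 fibroblasts expressing human α1a/α1b/α1d, grown in DMEM with 10% heat-inactivated FBS and 0.6 mg/mL G418, plated 6000 cells/well and cultured 48 h at 37 °C. Loaded 2 h at 37 °C with Calcium Green (4 μM), 0.2% pluronic acid and 2.5 mM probenecid in HEPES buffer pH 7.4. FLIPR read at room temperature: 10 s baseline, then 50 s after compound. 11-point curves as % of 40 μM phenylephrine response, top concentration typically 5 μM.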

[3] = biological target: T2, Alpha-1A adrenergic receptor (Homo sapiens, UniProt P35348); test: Affinity to Alpha-1 adrenergic receptor determined by radioligand binding techniques from rat-1 fibroblasts membranes
T2 sequence (P35348 whole entry): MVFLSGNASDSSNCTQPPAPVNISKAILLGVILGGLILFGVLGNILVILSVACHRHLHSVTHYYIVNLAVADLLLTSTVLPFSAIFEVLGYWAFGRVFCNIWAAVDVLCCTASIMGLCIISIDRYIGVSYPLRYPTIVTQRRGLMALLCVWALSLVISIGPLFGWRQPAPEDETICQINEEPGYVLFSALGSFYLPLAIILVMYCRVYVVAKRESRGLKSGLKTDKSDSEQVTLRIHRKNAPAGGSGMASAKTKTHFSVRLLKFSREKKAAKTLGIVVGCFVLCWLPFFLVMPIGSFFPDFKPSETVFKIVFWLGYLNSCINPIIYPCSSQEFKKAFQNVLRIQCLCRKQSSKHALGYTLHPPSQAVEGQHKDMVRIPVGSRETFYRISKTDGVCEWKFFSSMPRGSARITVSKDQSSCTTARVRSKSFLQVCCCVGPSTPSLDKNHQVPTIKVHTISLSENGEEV

[4] = biological target: T3, Alpha-2B adrenergic receptor (Homo sapiens, UniProt P18089); test: Affinity to human Alpha-2B adrenergic receptor determined by radioligand binding techniques from chinese hamster ovary (CHO) cells; type: cell-based
T3 sequence (P18089 whole entry): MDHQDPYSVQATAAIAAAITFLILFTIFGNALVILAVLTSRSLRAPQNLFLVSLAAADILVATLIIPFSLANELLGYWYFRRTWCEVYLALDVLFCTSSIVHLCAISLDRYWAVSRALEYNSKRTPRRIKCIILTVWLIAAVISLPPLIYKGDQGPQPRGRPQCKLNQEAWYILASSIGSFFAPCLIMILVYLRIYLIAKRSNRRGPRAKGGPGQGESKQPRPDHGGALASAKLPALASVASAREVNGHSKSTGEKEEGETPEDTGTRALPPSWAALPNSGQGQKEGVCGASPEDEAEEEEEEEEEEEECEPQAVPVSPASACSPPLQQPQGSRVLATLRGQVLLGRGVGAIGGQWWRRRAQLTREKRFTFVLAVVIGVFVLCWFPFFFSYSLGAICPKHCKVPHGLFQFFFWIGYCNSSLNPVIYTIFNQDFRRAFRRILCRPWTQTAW

[5] = biological target: T4, Alpha-1B adrenergic receptor (Homo sapiens, UniProt P35368); test: Affinity to human Alpha-1B adrenergic receptor determined by radioligand binding techniques from rat-1 fibroblasts membranes
T4 sequence (P35368 whole entry): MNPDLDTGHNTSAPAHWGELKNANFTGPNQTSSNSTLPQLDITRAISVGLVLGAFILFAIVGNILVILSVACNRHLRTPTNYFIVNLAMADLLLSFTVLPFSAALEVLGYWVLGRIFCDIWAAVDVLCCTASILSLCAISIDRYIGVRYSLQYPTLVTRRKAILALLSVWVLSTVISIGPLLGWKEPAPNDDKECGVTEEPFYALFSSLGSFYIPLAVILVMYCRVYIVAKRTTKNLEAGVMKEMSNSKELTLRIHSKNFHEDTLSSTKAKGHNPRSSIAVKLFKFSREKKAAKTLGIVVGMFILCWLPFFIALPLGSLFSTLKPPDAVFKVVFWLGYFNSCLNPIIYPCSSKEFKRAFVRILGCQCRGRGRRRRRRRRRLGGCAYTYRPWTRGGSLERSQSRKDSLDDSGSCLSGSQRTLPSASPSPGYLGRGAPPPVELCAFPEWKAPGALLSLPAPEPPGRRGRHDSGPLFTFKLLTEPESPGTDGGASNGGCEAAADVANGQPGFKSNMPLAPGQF

[6] = biological target: T5, Alpha-2C adrenergic receptor (Homo sapiens) (UniProt P18825); test: Efficacy as percentage of the maximal effect observed for nonselective agonist UK-14304 in CHO cells expressing human Alpha-2C adrenergic receptor; type: functional, cell-based
T5 sequence (whole entry): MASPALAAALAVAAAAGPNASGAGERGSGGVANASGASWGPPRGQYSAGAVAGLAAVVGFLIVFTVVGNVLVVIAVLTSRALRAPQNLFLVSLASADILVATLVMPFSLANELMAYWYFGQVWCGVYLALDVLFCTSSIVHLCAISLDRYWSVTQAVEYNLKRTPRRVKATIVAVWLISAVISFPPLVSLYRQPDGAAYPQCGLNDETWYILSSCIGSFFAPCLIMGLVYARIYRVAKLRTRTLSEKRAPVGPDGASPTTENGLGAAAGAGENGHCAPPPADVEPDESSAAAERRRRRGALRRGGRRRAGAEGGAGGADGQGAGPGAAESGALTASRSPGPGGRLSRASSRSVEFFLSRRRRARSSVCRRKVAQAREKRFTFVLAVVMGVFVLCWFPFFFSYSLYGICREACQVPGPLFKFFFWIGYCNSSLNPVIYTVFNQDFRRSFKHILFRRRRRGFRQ

[7] = biological target: T6, Alpha-2C adrenergic receptor (Homo sapiens, UniProt P18825); test: Affinity to human Alpha-2C adrenergic receptor determined by radioligand binding techniques from chinese hamster ovary (CHO) cells; type: cell-based
T6 sequence (P18825 whole entry): T5 sequence (whole entry)

SMILES | Ki [1] [nM] | EC50 [2] [nM] | Ki [3] [nM] | Ki [4] [µM] | Ki [5] [nM] | Max [6] [%] | Ki [7] [nM]
CC(C)S(=O)(=O)c1ccccc1NCC1=NCCN1 | 2820 | > 5010 | 2690 | > 6.31 | 1000 | 50 | > 5010
CS(=O)(=O)c1c(F)cccc1NCC1=NCCN1 | 3470 | > 100000 | 550 | > 6.31 | 2290 | 93 | 257
CS(=O)(=O)c1cccc(F)c1NCC1=NCCN1 | 912 | > 100000 | 417 | > 6.31 | 380 | 93 | 692
CS(=O)(=O)c1ccc(F)cc1NCC1=NCCN1 | 2630 | > 100000 | 813 | > 6.31 | 1320 | 91 | > 5010
CC(C)Sc1ccccc1NCC1=NCCN1 | 224 | > 5010 | 57.5 | 2.34 | 170 | 91 | 166
CS(=O)(=O)c1ccccc1NCC1=NCCN1 | 3800 | – | 589 | > 6.31 | 1290 | 68 | > 5010
CCCS(=O)(=O)c1ccccc1NCC1=NCCN1 | 1380 | – | 2190 | > 6.31 | 832 | 56 | 2630
CSc1ccc(C)cc1NCC1=NCCN1 | 17.4 | 0.912 | 20.9 | 0.977 | 123 | 81 | 200
CSc1ccc(Cl)cc1NCC1=NCCN1 | 4.68 | 2.69 | 18.6 | 0.676 | 69.2 | 92 | 170
Cc1ccc(S(C)(=O)=O)c(NCC2=NCCN2)c1 | 4790 | > 2000 | 776 | > 6.31 | 3470 | 76 | > 5010
C[S+]([O-])c1ccccc1NCC1=NCCN1 (stereo not drawn) | 1200 | – | 1290 | > 6.31 | 794 | 74 | > 5010
CSc1ccccc1NCC1=NCCN1 | 11.2 | – | 43.7 | 0.776 | 66.1 | 82 | 145
COc1ccc(SC)c(NCC2=NCCN2)c1 | 107 | 5.01 | 174 | > 6.31 | 692 | 74 | 603
CS(=O)(=O)c1cc(Cl)ccc1NCC1=NCCN1 | 871 | > 100000 | 457 | > 6.31 | 646 | 54 | 3980
CS(=O)(=O)c1ccc(Cl)cc1NCC1=NCCN1 | 2400 | > 100000 | 537 | > 6.31 | 2950 | 81 | 4790
CS(=O)(=O)c1cc(F)ccc1NCC1=NCCN1 | 1620 | – | 661 | > 6.31 | 513 | 32 | > 5010
CCS(=O)(=O)c1ccccc1NCC1=NCCN1 | 2240 | > 100000 | 1200 | > 6.31 | 912 | 64 | 2510
CSc1ccc(F)cc1NCC1=NCCN1 | 6.17 | 21.9 | 33.1 | 0.331 | 40.7 | 97 | 115
CCSc1ccccc1NCC1=NCCN1 | 57.5 | 51.3 | 43.7 | 1.62 | 75.9 | 101 | 269
